{
  "source": "ChEMBL document CHEMBL4257520",
  "about": "“Design, synthesis and bioactivity investigation of tetrandrine derivatives as potential anti-cancer agents” (Medchemcomm, 2018)",
  "key": {"[1]": {"system": "HEL", "assay": "Antiproliferative activity against HEL cells after 48 hrs by MTT assay", "format": "functional, cell-based", "conditions": "Homo sapiens", "outline": "(§1)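 MTT assay on human cancer lines held at 37 °C, 95% humidity, 5% CO2. Cells were exposed to compounds at 20.0–0.5 μM for 48 h, then washed twice with PBS. MTT (5 mg mL–1 in PBS) was added for 4 h at 37 °C, the formazan was dissolved in DMSO, and A490 was read. IC50 comes from replicate wells over three independent experiments.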"}, "[2]": {"system": "K562", "assay": "Antiproliferative activity against human K562 cells after 48 hrs by MTT assay", "format": "functional, cell-based", "conditions": "K562, 48 h", "outline": "as §1"}, "[3]": {"system": "PC-3", "assay": "Antiproliferative activity against human PC3 cells after 48 hrs by MTT assay", "format": "functional, cell-based", "conditions": "PC-3, 48 h", "outline": "as §1"}, "[4]": {"assay": "Antiproliferative activity against human WM9 cells after 48 hrs by MTT assay", "format": "functional, cell-based", "conditions": "WM9, 48 h", "outline": "as §1"}, "[5]": {"system": "MDA-MB-231", "assay": "Antiproliferative activity against human MDA-MB-231 cells after 48 hrs by MTT assay", "format": "functional, cell-based", "conditions": "MDA-MB-231, 48 h", "outline": "as §1"}, "[6]": {"system": "L02", "assay": "Cytotoxicity against human HL7702 cells after 48 hrs by MTT assay", "format": "cell-based", "conditions": "L02, 48 h", "outline": "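Normal human liver HL7702 cells were assessed by MTT assay, with formazan absorbance as the read-out, to give an IC50 for cytotoxicity.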"}, "[7]": {"system": "MDA-MB-231", "assay": "Induction of apoptosis in human MDA-MB-231 cells assessed as live cells at 2.5 uM after 24 hrs by Annexin V-FITC/propidium iodide staining based flow cytometry (reference value: 95.7%)", "format": "functional"}, "[8]": {"system": "MDA-MB-231", "assay": "Induction of apoptosis in human MDA-MB-231 cells assessed as early apoptotic cells at 2.5 uM after 24 hrs by Annexin V-FITC/propidium iodide staining based flow cytometry (reference value: 2.1%)", "format": "functional"}, "[9]": {"system": "MDA-MB-231", "assay": "Induction of apoptosis in human MDA-MB-231 cells assessed as late apoptotic cells at 2.5 uM after 24 hrs by Annexin V-FITC/propidium iodide staining based flow cytometry (reference value: 1.9%)", "format": "functional"}, "[10]": {"system": "MDA-MB-231", "assay": "Induction of apoptosis in human MDA-MB-231 cells assessed as necrotic cells at 2.5 uM after 24 hrs by Annexin V-FITC/propidium iodide staining based flow cytometry (reference value: 0.3%)", "format": "functional"}, "[11]": {"system": "MDA-MB-231", "assay": "Induction of apoptosis in human MDA-MB-231 cells assessed as live cells at 1.25 uM after 24 hrs by Annexin V-FITC/propidium iodide staining based flow cytometry (reference value: 95.7%)", "format": "functional"}, "[12]": {"system": "MDA-MB-231", "assay": "Induction of apoptosis in human MDA-MB-231 cells assessed as early apoptotic cells at 1.25 uM after 24 hrs by Annexin V-FITC/propidium iodide staining based flow cytometry (reference value: 2.1%)", "format": "functional"}, "[13]": {"system": "MDA-MB-231", "assay": "Induction of apoptosis in human MDA-MB-231 cells assessed as late apoptotic cells at 1.25 uM after 24 hrs by Annexin V-FITC/propidium iodide staining based flow cytometry (reference value: 1.9%)", "format": "functional"}, "[14]": {"system": "MDA-MB-231", "assay": "Induction of apoptosis in human MDA-MB-231 cells assessed as necrotic cells at 1.25 uM after 24 hrs by Annexin V-FITC/propidium iodide staining based flow cytometry (reference value: 0.3%)", "format": "functional"}, "[15]": {"system": "MDA-MB-231", "assay": "Induction of apoptosis in human MDA-MB-231 cells after 24 hrs by Annexin V-FITC/propidium iodide staining based flow cytometry", "format": "functional, cell-based"}, "[16]": {"system": "MDA-MB-231", "assay": "Induction of apoptosis in human MDA-MB-231 cells assessed as increase in Bax expression at 2.5 uM after 24 hrs by Western blot analysis", "format": "functional, cell-based", "outline": "(§2)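 MDA-MB-231 cells were treated at 2.5 μM for 24 h and lysed in RIPA buffer. Protein was resolved on 10% SDS-PAGE, transferred to PVDF, and blocked in 5% BSA for 2 h at RT. Primary antibodies were applied overnight at 4 °C and HRP-conjugated secondary antibodies for 2 h at RT. Bands were detected by ECL, with β-actin as the loading reference.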"}, "[17]": {"system": "MDA-MB-231", "assay": "Induction of apoptosis in human MDA-MB-231 cells assessed as increase in cleaved PARP expression at 2.5 uM after 24 hrs by Western blot analysis", "format": "functional, cell-based", "outline": "as §2"}, "[18]": {"system": "MDA-MB-231", "assay": "Induction of apoptosis in human MDA-MB-231 cells assessed as decrease in Bcl-xl expression at 2.5 uM after 24 hrs by Western blot analysis", "format": "functional, cell-based", "outline": "as §2"}, "[19]": {"system": "MDA-MB-231", "assay": "Induction of apoptosis in human MDA-MB-231 cells assessed as decrease in Bcl2 expression at 2.5 uM after 24 hrs by Western blot analysis", "format": "functional, cell-based", "outline": "as §2"}},
  "note": "Calls of active or inactive are those of the source. The calls are words filed in the database; no cut-off is given here.",
  "data": [
    {"smiles": "COc1cc(NS(=O)(=O)c2ccc3ccccc3c2)c2cc1Oc1ccc(cc1)C[C@H]1c3cc(c(OC)cc3CCN1C)Oc1c(OC)c(OC)cc3c1[C@H](C2)N(C)CC3", "values": [
      {"measurement": "IC50", "setting": "[1]", "value": 2330, "unit": "nM"},
      {"measurement": "IC50", "setting": "[2]", "value": 1680, "unit": "nM"},
      {"measurement": "IC50", "setting": "[3]", "value": 3.96, "unit": "µM"},
      {"measurement": "IC50", "setting": "[4]", "value": 4.74, "unit": "µM"},
      {"measurement": "IC50", "setting": "[5]", "value": 1180, "unit": "nM"},
      {"measurement": "IC50", "setting": "[6]", "value": 14.4, "unit": "µM"},
      {"measurement": "Activity", "setting": "[7]", "value": 42.6, "unit": "%"},
      {"measurement": "Activity", "setting": "[8]", "value": 28.6, "unit": "%"},
      {"measurement": "Activity", "setting": "[9]", "value": 27.2, "unit": "%"},
      {"measurement": "Activity", "setting": "[10]", "value": 1.5, "unit": "%"},
      {"measurement": "Activity", "setting": "[11]", "value": 85.9, "unit": "%"},
      {"measurement": "Activity", "setting": "[12]", "value": 3.8, "unit": "%"},
      {"measurement": "Activity", "setting": "[13]", "value": 9.6, "unit": "%"},
      {"measurement": "Activity", "setting": "[14]", "value": 0.7, "unit": "%"},
      {"measurement": "Activity", "setting": "[15]", "value": "Dose-dependent effect"},
      {"measurement": "Activity", "setting": "[16]", "value": "Active"},
      {"measurement": "Activity", "setting": "[17]", "value": "Active"},
      {"measurement": "Activity", "setting": "[18]", "value": "Active"},
      {"measurement": "Activity", "setting": "[19]", "value": "Active"}
    ]}
  ]
}
